The source of these data is PMC13102995 (Biomedicine & Pharmacotherapy, 2026).

Read-outs that look alike come from different tables or passages of the source.

Data set [1] in a line: Solubility and aggregation observed on preparation of the peptides. Format: physicochemical. As to conditions: observation.
Data set [2] has as its target T1, PLCβ3 (Homo sapiens, UniProt Q01970).
T1 sequence (Q01970 1-1234): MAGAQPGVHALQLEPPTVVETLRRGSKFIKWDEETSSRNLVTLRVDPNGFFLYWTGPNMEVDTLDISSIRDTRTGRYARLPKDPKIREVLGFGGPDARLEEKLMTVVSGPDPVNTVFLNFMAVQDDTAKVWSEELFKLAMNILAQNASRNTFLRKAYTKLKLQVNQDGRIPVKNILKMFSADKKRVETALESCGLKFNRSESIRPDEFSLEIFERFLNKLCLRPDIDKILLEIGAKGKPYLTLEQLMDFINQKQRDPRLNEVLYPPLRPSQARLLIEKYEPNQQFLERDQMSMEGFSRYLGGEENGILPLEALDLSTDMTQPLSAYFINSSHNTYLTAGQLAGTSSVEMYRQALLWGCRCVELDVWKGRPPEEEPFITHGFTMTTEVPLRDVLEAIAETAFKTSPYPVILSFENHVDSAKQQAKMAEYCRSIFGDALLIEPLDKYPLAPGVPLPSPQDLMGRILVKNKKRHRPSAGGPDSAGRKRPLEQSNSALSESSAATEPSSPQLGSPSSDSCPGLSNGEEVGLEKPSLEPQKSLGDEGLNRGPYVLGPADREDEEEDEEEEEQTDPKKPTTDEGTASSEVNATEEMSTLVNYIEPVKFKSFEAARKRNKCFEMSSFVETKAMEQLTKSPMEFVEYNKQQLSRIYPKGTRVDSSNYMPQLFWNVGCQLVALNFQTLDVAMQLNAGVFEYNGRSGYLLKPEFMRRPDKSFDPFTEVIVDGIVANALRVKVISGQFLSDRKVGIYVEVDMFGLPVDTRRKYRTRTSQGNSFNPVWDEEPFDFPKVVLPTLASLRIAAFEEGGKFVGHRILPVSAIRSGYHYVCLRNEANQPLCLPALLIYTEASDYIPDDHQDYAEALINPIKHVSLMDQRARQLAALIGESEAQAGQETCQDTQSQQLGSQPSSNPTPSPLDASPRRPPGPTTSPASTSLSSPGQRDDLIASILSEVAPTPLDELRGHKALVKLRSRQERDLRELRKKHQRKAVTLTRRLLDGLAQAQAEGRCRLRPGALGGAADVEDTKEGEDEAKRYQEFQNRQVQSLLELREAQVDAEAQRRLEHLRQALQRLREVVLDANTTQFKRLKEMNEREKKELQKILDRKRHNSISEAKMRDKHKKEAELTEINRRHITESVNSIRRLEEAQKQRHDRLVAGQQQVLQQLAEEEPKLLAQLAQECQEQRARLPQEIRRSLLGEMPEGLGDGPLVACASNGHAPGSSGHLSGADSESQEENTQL
The data set is described as follows: Surface plasmon resonance binding to pulled-down PLCβ3. As to conditions: 12.5–200 µM, multi-cycle, HBS-EP+ buffer, 25 °C. In short, it runs like this:
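Multi-cycle SPR at 25 °C. Peptides at 12.5–200 µM, including a randomized control peptide, in HBS-EP+, injected over active and reference flow cells for 250 s at 5 µL/min, with return to baseline between cycles. Reference-subtracted binding levels were read at the end of injection after baseline subtraction.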

The test system of data set [3] is PLCγ. Description: TG-induced store-operated calcium. The settings on record: U73122 2 µM, 1 h; 1 µM TG; HaCaT; mean ± SEM, N = 2. Format: cell-based, human. In short, it runs like this: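 HaCaT on coverslips used 48 h after plating, loaded with 6 µg/mL Fluo-4 AM/0.05% Pluronic plus test compound (100 µM), 0.1% DMSO or 2 µM U73122 for 1 h, then washed ≥20 min. In Ca2+-free solution, 1 µM thapsigargin/0.1 mM EGTA for 3 min, then 2 mM Ca2+ to trigger SOC entry. Cells ≥20 AFU analysed; ΔFSOC/ΔFTG normalised to vehicle.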

Data set [4] concerns neonatal rat dorsal root ganglion (DRG) neurons. Format: cell-based. The settings on record: U73122 5 µM, 1 h; 500 nM capsaicin pulses, 1 µM BK. Put shortly: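 DRG neurons from 3–5-day-old Wistar rats, collagenase IA digested (2.5 mg/mL, 1 h), grown 48 h on 60-electrode arrays (poly-L-lysine/laminin) with NGF and cytosine arabinoside. Test compound (100 µM) or 0.1% DMSO pre-incubated 1 h in serum medium without NGF; PLC inhibitor at 5 µM. Three 30-s pulses of 500 nM capsaicin (P1–P3); bradykinin used at 1 µM.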

In data set [5] the test system is PLCβ. The data set is described as follows: PIP2 imaging: BK-induced PLCδ-PH-GFP translocation in HEK293T cells. Format: cell-based, Human. As to conditions: PL2003 100 µM, U73122 2 µM, PL2204 1–100 µM; versus vehicle. In short, it runs like this:
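HEK293T transfected with PLCδ-PH-GFP, replated 24 h later on poly-D-lysine and imaged after another 24 h. Pre-incubation 1 h with test compound (1, 10, 100 µM), vehicle or 2 µM U73122. Baseline 30 s in Ca2+-containing solution, pH 7.4, then 250 nM bradykinin for 2 min. Translocation = ΔF/F0; time to maximum timed from onset; IC50 from Hill-equation fit.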

Data set [6] relates to PLCβ. Format: cell-based, Human. The settings on record: U73122 2 µM, HEK293, mean ± SEM; for inhibition of ACh-induced intracellular Ca2+ response: 1 h, 1 µM ACh.

Consider Ac-IYSSNV-NH2 [PL2005], for which, in data set [1] (in different solvents), the solubility result is recorded as “solubility problems in different solvents”. For the same molecule, in data set [1] (prepared in 0.4% DMSO in extracellular solution), the aqueous solubility result is given as “poor aqueous solubility”.

For Ac-IVSNRYSK-NH2 [randomized PL2204], the “binding to pulled-down PLCβ3 (SPR)” value in data set [2] was “strongly reduced binding levels”.

Take `COc1ccc2c(c1)CC[C@@H]1[C@@H]2CC[C@]2(C)[C@@H](NCCCCCCN3C(=O)C=CC3=O)CC[C@@H]12` [Peptide U73122, 1-(6-((17β-3-methoxyestra-1,3,5(10)-trien-17-yl)amino)hexyl)-1H-pyrrole-2,5-dione]: the “SOC activity (ΔFSOC / ΔFTG normalized to vehicle)” value in data set [3] is 55.4 ± 9.4. In data set [4], the “inhibition of BK-induced TRPV1 sensitization (P3 - P2)” value is given as “did not significantly attenuate”. For the same molecule, in data set [5], the “time to reach maximum PLCδ-PH-GFP translocation” value is “does not modify”. The “inhibition of ACh-induced intracellular Ca2+ response” value was 40.5 ± 9.4% in data set [6] (experiment of Fig. 2B), 65.4 ± 4.3% in data set [6] (experiment of Fig. 2C) and 51.9 ± 7.5% in data set [6] (experiment of Fig. 2D). The “percentage of ACh-responsive cells normalized to vehicle” value worked out at 66.7 ± 9.3% in data set [6] (experiment of Fig. 2C) and 62.0 ± 12.0% in data set [6] (experiment of Fig. 2D).
